PMC9218293 (Molecular Therapy Oncolytics, 2022)
Where two headings read alike, the source gives them in different places.

Legend:
[1] = system: TME of YUMM1.7P-derived tumors; assay: Flow cytometry of tumor-infiltrating immune cells; type: in vivo, C57BL/6 mice; conditions: VEM 20 mg/kg i.p. daily, n = 6
Outline: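 C57BL/6 mice (6–8 weeks) received 3 × 10⁵ YUMM1.7P cells s.c. Vehicle or vemurafenib was given at 20 mg/kg i.p. daily. Tumors were harvested and dissociated to single cells. Dead cells were excluded with fixable viability dye eFluor 506. Populations were gated as frequencies among live/dead⁻CD45⁺ cells: MDSCs CD45⁺CD11b⁺Gr1⁺, TAMs CD45⁺Gr1⁻CD11b⁺F4/80⁺, CD8⁺ T cells CD45⁺CD3⁺CD8⁺. n = 6 mice/group, means ± SEM.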

YUMM1.7P-derived tumors = assay: Syngeneic mouse melanoma model, tumor growth; type: in vivo, C57BL/6 mice; conditions: 20 mg/kg i.p. daily; n = 6 mice/group; Figure 1A
Outline: (§1)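 Tumors were established in C57BL/6 mice (6–8 weeks) by s.c. injection of 3 × 10⁵ YUMM1.7P or YUMM1.7R cells. Daily i.p. vehicle or vemurafenib was given at 20 mg/kg. Tumor size was monitored, n = 6 mice/group, as means ± SEM with two-way ANOVA and Tukey's post hoc test. Mice with tumors >1,500 mm³ were euthanized.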

YUMM1.7R cells = assay: WST-8 cell viability assay; type: cell-based; conditions: Mus musculus
Outline: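 Resistant YUMM1.7R cells were derived by exposing parental YUMM1.7 cells to vemurafenib for 8–10 weeks, with the concentration escalated from a low (condition 1) or medium (condition 2) start. They were then kept under continuous 5 μM vemurafenib in DMEM/F12 with 10% fetal bovine serum and 1% penicillin/streptomycin at 37°C, 5% CO₂.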

YUMM1.7R-derived tumors = assay: Syngeneic mouse melanoma model, tumor growth and survival; type: in vivo, C57BL/6 mice; conditions: 20 mg/kg i.p. daily; n = 6 mice/group; Figure 1A
Outline: as §1

YUMM1.7P cells = assay: WST-8 cell viability assay; type: cell-based; conditions: Mus musculus, read-out: IC50 value of vemurafenib for YUMM1.7P cells
Outline: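 Parental mouse melanoma YUMM1.7 cells (BRAF V600E) were grown in DMEM/F12 with 10% fetal bovine serum and 1% penicillin/streptomycin at 37°C, humidified 5% CO₂.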

[2] = system: TME of YUMM1.7R-derived tumors; assay: Flow cytometry of tumor-infiltrating immune cells; type: in vivo, C57BL/6 mice; conditions: VEM 20 mg/kg i.p. daily, n = 6
[3] = system: P-ERK1/2 (Thr202/Tyr204) in YUMM1.7R cells; assay: Immunoblotting for P-ERK1/2 after vemurafenib; type: cell-based, mouse; conditions: vemurafenib 5 μM; YUMM1.7R condition 1; immunoblot; Figure S1C
[4] = system: P-ERK1/2 (Thr202/Tyr204) in YUMM1.7P cells; assay: Immunoblotting for P-ERK1/2 after vemurafenib; type: cell-based, mouse; conditions: vemurafenib 5 μM, immunoblot, Figure S1C

CCCS(=O)(=O)Nc1ccc(F)c(C(=O)c2c[nH]c3ncc(-c4ccc(Cl)cc4)cc23)c1F [vemurafenib]
frequency of CD8+ T cells ([1]; CD45+CD3+CD8+, Figure 1D): increased
frequency of MDSCs ([1]; CD45+CD11b+Gr1+, Figure 1B): significant decrease
frequency of TAMs ([1]; CD45+Gr1-CD11b+F4/80+, Figure 1C): significant decrease
frequency of CD3+CD4+ T cells ([1]; Figure S3): No significant change
inhibition of tumor growth (YUMM1.7P-derived tumors): highly sensitive
IC50 (YUMM1.7R cells; read-out: IC50, YUMM1.7R (condition 1)): 10.4 µM
IC50 (YUMM1.7R cells; read-out: IC50, YUMM1.7R (condition 2)): 9.48 µM
tumor growth (YUMM1.7R-derived tumors): unaffected
IC50 (YUMM1.7P cells): 3.12 µM
frequency of MDSCs ([2]; Figure 1B): reduction
frequency of TAMs ([2]; Figure 1C): reduction
frequency of CD8+ T cells ([2]; Figure 1D): failed to increase
frequency of CD3+CD4+ T cells ([2]; Figure S3): No significant change
ERK phosphorylation [3]: this reduction was dramatically suppressed
ERK phosphorylation [4]: considerable reduction
